Measurements: ChEMBL document CHEMBL3286188 (J Med Chem, 2014)
Calls of active or inactive are those of the source. The calls are words filed in the database; no cut-off is given here.

Experiments:
[1] = target: T1, Estrogen receptor (Homo sapiens) (UniProt P03372); assay: Agonist activity at ER in human MCF7:WS8 cells assessed as increase in GREB1 gene expression at 10^-6 M after 48 hrs by RT-PCR analysis; format: cell-based
T1 sequence (whole entry): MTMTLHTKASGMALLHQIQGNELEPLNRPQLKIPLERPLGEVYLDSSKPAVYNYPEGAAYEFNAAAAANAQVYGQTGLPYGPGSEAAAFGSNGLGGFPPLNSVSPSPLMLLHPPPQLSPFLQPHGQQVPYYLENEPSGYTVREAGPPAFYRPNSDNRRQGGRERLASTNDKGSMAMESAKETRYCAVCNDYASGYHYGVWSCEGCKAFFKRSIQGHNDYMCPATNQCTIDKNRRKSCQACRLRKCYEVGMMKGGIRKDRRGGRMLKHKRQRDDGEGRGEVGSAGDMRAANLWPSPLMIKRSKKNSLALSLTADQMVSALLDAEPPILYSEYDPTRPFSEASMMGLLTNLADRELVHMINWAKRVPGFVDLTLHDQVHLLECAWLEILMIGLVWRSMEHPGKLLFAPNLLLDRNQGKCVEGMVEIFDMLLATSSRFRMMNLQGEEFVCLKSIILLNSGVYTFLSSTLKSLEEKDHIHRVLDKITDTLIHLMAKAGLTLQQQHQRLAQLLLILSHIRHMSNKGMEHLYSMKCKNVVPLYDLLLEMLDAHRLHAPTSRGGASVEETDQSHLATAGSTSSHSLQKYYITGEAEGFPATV
How it was run: (§1)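 After 3 days estrogen starvation, MCF-7:WS8 cells were seeded at 300 000 cells/well and treated for 48 h, then harvested in Trizol. pS2, GREB1 and PgR mRNA measured by real-time PCR with primers checked by single-peak dissociation curves.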

[2] = target: T1, Estrogen receptor (Homo sapiens); assay: Agonist activity at ER in human MCF7:WS8 cells assessed as increase in pS2 gene expression at 10^-6 M after 48 hrs by RT-PCR analysis; format: cell-based; how it was run: as §1
[3] = target: T1, Estrogen receptor (Homo sapiens); assay: Agonist activity at ER in human MCF7:WS8 cells assessed as cell growth by measuring DNA level at 1.17 X 10^-9 M after 7 days by fluorescence analysis; format: cell-based
How it was run: (§2)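 MCF-7:WS8 cells kept 3 days in phenol red-free RPMI 1640 with 10% charcoal-stripped serum, then seeded at 10 000 cells/well. Next day treated with serial dilutions (10–12 to 10–6 M) or single therapeutic-level concentrations in estrogen-free medium. Medium changed every 2 days, 7 days total, triplicate points.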

[4] = target: T1, Estrogen receptor (Homo sapiens); assay: Antagonist activity at ER in human MCF7:WS8 cells assessed as inhibition of estradiol-induced cell growth by measuring DNA level after 7 days by fluorescence analysis; format: cell-based; details: concentration not given here
[5] = target: T1, Estrogen receptor (Homo sapiens); assay: Agonist activity at ER in human MCF7:WS8 cells assessed as increase in PgR gene expression at 10^-6 M after 48 hrs by RT-PCR analysis; format: cell-based; how it was run: as §1
[6] = target: T1, Estrogen receptor (Homo sapiens); assay: Antagonist activity at ER in human MCF7:WS8 cells assessed as inhibition of estradiol-induced cell growth by measuring DNA level after 7 days treated at highesy drug concentration by fluorescence analysis; format: cell-based
[7] = Effect on ER-alpha protein level in human MCF7:WS8 cells at 1 nM after 24 hrs by Western blot analysis; format: functional
How it was run: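 Cells estrogen-starved 3 days in phenol red-free RPMI 1640, 3 million seeded per 10 cm dish, treated 24 h. Lysates (20 μg protein by BCA) run on 4–12% Bis-Tris gels, blotted to nitrocellulose, probed with rabbit anti-ERα and anti-β-actin, detected by ECL. Densitometry normalized to β-actin, background subtracted, vehicle = 100%. Three independent experiments.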

[8] = target: T1, Estrogen receptor (Homo sapiens); assay: Agonist activity at ER in human MCF7:WS8 cells assessed as increase in cell growth by measuring DNA level at 10^-6 M after 7 days by fluorescence analysis; format: cell-based; how it was run: as §2
[9] = target: T1, Estrogen receptor (Homo sapiens); assay: Agonist activity at ER in human MCF7:WS8 cells assessed as cell growth by measuring DNA level at 0.56 X 10^-9 M after 7 days by fluorescence analysis; format: cell-based; how it was run: as §2
[10] = target: T1, Estrogen receptor (Homo sapiens); assay: Antagonist activity at ER in human MCF7:WS8 cells assessed as inhibition of estradiol-induced cell growth by measuring DNA level at 10^-6 M after 7 days by fluorescence analysis; format: cell-based

Activity [1] | Activity [2] | Activity [3] | inhibition [4] [%] | Activity [5] | inhibition [6] [%] | Activity [8] | Activity [9] | inhibition [10] [%] | Compound | Activity [7] [%]
Active | Active | inactive | 10 | Active | 10 | – | – | – | CNCCOc1ccc2c(c1)CCCC(c1ccccc1)=C2c1ccc(O)cc1 | –
Active | Active | – | – | Active | 20 | Active | inactive | – | CN(C)CCOc1ccc2c(c1)CCCC(c1ccccc1)=C2c1ccc(O)cc1 | –
Active | Active | – | – | Active | 20 | Active | – | – | CCOc1ccc2c(c1)CCCC(c1ccccc1)=C2c1ccc(O)cc1 | –

Continued, compound first:

Compound | Activity [1] | Activity [2] | Activity [3] | inhibition [4] [%] | Activity [5] | inhibition [6] [%] | Activity [8] | Activity [9] | inhibition [10] [%] | Activity [7] [%]
C[C@]12CC[C@@H]3c4ccc(O)cc4CC[C@H]3[C@@H]1CC[C@@H]2O [ESTRADIOL] | – | – | – | – | – | – | – | – | – | 60
CCC(=C(c1ccc(O)cc1)c1ccc(O)cc1)c1ccc(O)cc1 | Active | Active | – | – | Active | 20 | – | – | – | –
CCC(=C(c1ccc(O)cc1)c1ccc(O)cc1)c1ccccc1 | Active | Active | – | – | Active | 20 | Active | – | – | –
CCOc1ccc(C2=C(c3ccccc3)CCCc3cc(O)ccc32)cc1 | Active | Active | – | – | Active | 20 | Active | – | 20 | –
COc1ccc2c(c1)CCCC(c1ccccc1)=C2c1ccc(O)cc1 | Active | Active | – | – | Active | 20 | Active | – | – | –
COc1ccc(C2=C(c3ccccc3)CCCc3cc(O)ccc32)cc1 | Active | Active | – | – | Active | 20 | Active | – | – | –
